Calls of active or inactive are those of the source. The rule behind the calls is not given here.
How the values were obtained:
[1] = tested on: L3.6pl; assay: Effect on polyamine level in human L3.6PL cells assessed as putrescine level per mg protein in supernatant at 5 uM measured after 72 hrs in presence of amine oxidase suppressor aminoguanidine by LCMS analysis (reference value: 977 +/- 522 pmol/mg); type: functional
[2] = tested on: L3.6pl; assay: Effect on polyamine level in human L3.6PL cells assessed as acetyl spermidine level per mg protein in supernatant at 2 uM measured after 72 hrs in presence of amine oxidase suppressor aminoguanidine by LCMS analysis (reference value: 1936 +/- 1365 pmol/mg); type: functional
[3] = tested on: L3.6pl; assay: Effect on polyamine level in human L3.6PL cells assessed as methionine level human L3.6PL cells assessed per mg protein in supernatant at 2 uM pretreated with aminoguanidine for 24 hrs followed by compound treatment after 72 hrs by LCMS analysis (reference value: 22834 +/- 1984 pmol/mg); type: functional
[4] = tested on: L3.6pl; assay: Effect on polyamine level in human L3.6PL cells assessed as phenylalanine level per mg protein in supernatant at 2 uM measured after 72 hrs in presence of amine oxidase suppressor aminoguanidine by LCMS analysis (reference value: 14299 +/- 7194 pmol/mg); type: functional
[5] = biological target: Large neutral amino acids transporter small subunit 1 (Homo sapiens) (UniProt Q01650); assay: Inhibition of LAT1-mediated amino acid transport in human L3.6PL cells assessed as reduction in intracellular leucine level by measuring leucine level per mg protein in cell lysate at 5 uM measured after 72 hrs by LCMS analysis (reference value: 232 +/- 10 pmol/mg); type: cell-based
Summary of the method: (§1)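 L3.6pl cells (50,000 cells/mL, 10 mL, 1 mM aminoguanidine) were seeded in poly-lysine-treated 9 cm dishes and incubated overnight at 37°C. They were then dosed with compound at 2, 5 or 7 μM from PBS stocks (2, 5, 7 mM) and incubated 72 h. Runs were done in triplicate, with amino acid levels per mg protein.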

[6] = biological target: Large neutral amino acids transporter small subunit 1 (Homo sapiens) (UniProt Q01650); assay: Inhibition of LAT1-mediated amino acid transport in human L3.6PL cells assessed as reduction in intracellular methionine level by measuring methionine level per mg protein in cell lysate at 2 uM measured after 72 hrs by LCMS analysis (reference value: 167 +/- 67 pmol/mg); type: cell-based; summary of the method: as §1
[7] = biological target: Large neutral amino acids transporter small subunit 1 (Homo sapiens) (UniProt Q01650); assay: Inhibition of LAT1-mediated [3H]-leucine uptake in human L3.6PL cells at 2 to 7 uM preincubated for 24 hrs at 37 degree C followed by HBBS addition and compound washout and measured after 15 mins by scintillation counter method; type: cell-based
Summary of the method: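 L3.6pl cells were preincubated with compound for 24 h at 37°C, then washed and placed in HBSS. ³H-leucine uptake was measured over 15 min at 37°C. Unbound label was removed with three cold buffer washes, and counts were normalized to μg protein.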

[8] = biological target: Large neutral amino acids transporter small subunit 1 (Homo sapiens) (UniProt Q01650); assay: Inhibition of LAT1-mediated [3H]-leucine uptake in human L3.6PL cells at 2 to 7 uM preincubated for 24 hrs at 37 degree C followed by HBBS addition and compound washout and subsequent compound dosing measured after 30 mins by scintillation counter method; type: cell-based
Summary of the method: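 L3.6pl cells were preincubated 24 h at 37°C with compound, washed and placed in HBSS. Compound was then added back just before ³H-leucine, followed by a 30 min incubation at 37°C. After cold washes, radioactivity was counted and normalized to μg protein.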

[9] = tested on: CHO-K1; assay: Cytotoxicity against CHOK1 cells assessed as reduction in cell viability after 48 hrs by MTS assay; type: cell-based; conditions: Cricetulus griseus, CHO-K1, 48 h
Summary of the method: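 Cells in RPMI 1640 with 10% FBS, 1% penicillin/streptomycin, 37°C, 5% CO2, with aminoguanidine (1 mM for CHO K1 and CHO-MG, 250 μM for L3.6pl). Plated overnight at 1000 cells/well (CHO lines) or 500 cells/well (L3.6pl). Compound in PBS added, 48 h exposure. Growth read as MTS formazan absorbance at 490 nm. IC50 is the dose giving 50% relative growth versus untreated control. Run twice in triplicate.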

[10] = biological target: Large neutral amino acids transporter small subunit 1 (Homo sapiens) (UniProt Q01650); assay: Induction of LAT1-mediated polyamine efflux in aminoguanidine pretreated human L3.6PL cells assessed as reduction in cell viability at 5 uM measured after 72 hrs in presence of putrescine by MTS assay; type: cell-based
Summary of the method: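 L3.6pl cells pre-incubated 24 h with 250 μM aminoguanidine. Then given increasing compound plus putrescine, spermidine or spermine, each fixed at 1 or 5 μM, for 72 h at 37°C. Growth by MTS relative to untreated control.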

[11] = tested on: CHO-K1; assay: Induction of polyamine efflux in aminoguanidine pretreated CHOK1 cells assessed as reduction in cell viability measured after 72 hrs in presence of spermidine by MTS assay; type: ADME, cell-based, Cricetulus griseus; conditions: chinese hamster, cho-k1, 72 h
[12] = tested on: L3.6pl; assay: Effect on polyamine level in human L3.6PL cells assessed as decrease in intracellular spermidine level at 1 uM measured after 72 hrs in presence of amine oxidase suppressor aminoguanidine and Ant-44 by LCMS analysis; type: functional, cell-based
Summary of the method: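 L3.6pl cells dosed with Ant-44 fixed at 2 μM plus increasing compound for 72 h at 37°C. Intracellular polyamines and Ant-44 given as nmol/mg protein, in duplicate, with a parallel untreated control.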

Sequence of Large neutral amino acids transporter small subunit 1 (Homo sapiens) (Q01650 whole entry): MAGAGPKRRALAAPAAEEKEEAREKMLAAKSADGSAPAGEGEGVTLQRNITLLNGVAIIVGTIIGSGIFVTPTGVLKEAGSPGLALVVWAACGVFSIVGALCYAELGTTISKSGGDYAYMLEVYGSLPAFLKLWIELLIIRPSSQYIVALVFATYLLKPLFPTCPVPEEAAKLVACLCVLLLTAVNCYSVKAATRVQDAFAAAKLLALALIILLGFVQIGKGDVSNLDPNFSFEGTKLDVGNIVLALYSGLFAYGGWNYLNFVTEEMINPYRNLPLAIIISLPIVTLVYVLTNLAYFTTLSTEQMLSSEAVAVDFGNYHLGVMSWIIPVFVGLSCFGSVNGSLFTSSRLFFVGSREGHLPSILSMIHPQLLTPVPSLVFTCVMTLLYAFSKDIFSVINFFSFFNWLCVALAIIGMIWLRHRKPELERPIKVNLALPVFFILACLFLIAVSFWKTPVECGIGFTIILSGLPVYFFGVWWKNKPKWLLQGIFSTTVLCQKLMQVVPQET

Activity [5]: 94 pmol/mg
Activity [6]: 226 pmol/mg
inhibition [7]: inactive
inhibition [8]: inactive
SMILES: CC(C)CCN1CCN([C@@H](CNCc2ccccc2)CC2CCCCC2)C[C@@H]1CC(C)C
Activity [1]: 2224 pmol/mg
Activity [2]: 1649 pmol/mg
Activity [3]: 17686 pmol/mg
Activity [4]: 11954 pmol/mg
IC50 [9]: 8 µM
Activity [10]: Active
Activity [11]: Active
Activity [12]: Active

From ChEMBL document CHEMBL4613249, “Serendipitous Discovery of Leucine and Methionine Depletion Agents during the Search for Polyamine Transport Inhibitors” (J Med Chem, 2020)
